In the library only some 4.1% were active in any assay of this set; here they are far more common.
KCNK9 inh = blocks the human KCNK9 two-pore domain potassium channel; B-score at 10 µM; Q9NPC2; actives 1.2% (n = 310,000); HEK293 KCNK9, FluxOR thallium flux fluorescence; active compounds read low;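 active = ratio B-score over 3 SD below the library mean, with starting fluorescence within 5 SD of its mean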;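 also: negative B-score means less thallium flux so channel inhibition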
Target sequence (Q9NPC2 whole entry, looked up, the tested form may be a part): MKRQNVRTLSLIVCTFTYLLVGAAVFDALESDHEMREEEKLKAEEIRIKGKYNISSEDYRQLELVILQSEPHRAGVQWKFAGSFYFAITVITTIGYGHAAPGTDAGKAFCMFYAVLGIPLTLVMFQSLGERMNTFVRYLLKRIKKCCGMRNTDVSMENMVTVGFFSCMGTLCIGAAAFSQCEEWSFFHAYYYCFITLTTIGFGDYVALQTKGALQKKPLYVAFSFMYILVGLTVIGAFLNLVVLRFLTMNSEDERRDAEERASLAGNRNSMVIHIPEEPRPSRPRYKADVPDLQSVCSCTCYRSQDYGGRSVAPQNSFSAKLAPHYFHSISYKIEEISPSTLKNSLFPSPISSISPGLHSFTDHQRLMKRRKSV
KCNQ1 act = potentiators or activators of human KCNQ1 potassium channel; CHO-K1 KCNQ1, thallium flux FluxOR fluorescence; active compounds read high; P51787; AID 2648; actives 0.35% (n = 310,000); B-score at 10 µM;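 active = fluorescence ratio B-score, a plate-corrected score, at least three library SD, with initial intensity B-score within 5 SD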
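Schedule – 37 °C overnight plating, 90-min dark dye load, 20-min compound pretreatment · System – stable KCNQ1 CHO-K1 line · Probe or stimulus – thallium- and potassium-containing depolarizing buffer · Measured by – kinetic FluxOR fluorescence, 10 s baseline plus 110 s post-stimulus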
hERG protect = compounds protecting human hERG from proarrhythmic drug block; Q12809; CHO-hERG, FluxOR thallium flux, dofetilide IC70 present; activation (rescue from dofetilide block), less the hit threshold, % at 10 µM; actives 0.51% (n = 310,000); AID 1511;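 active = activation above the mean of controls blocked by dofetilide plus 5 SD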;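 also: thallium influx through hERG after potassium depolarization seen as dye fluorescence rise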
KCNK3 block = human KCNK3 channel inhibition, primary screen; O14649; CHO-KCNK3 thallium flux, FluxOR fluorescence; active compounds read low; B-score at 10 µM; actives 0.84% (n = 340,000);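 active = B-score under library mean minus 4 SD, starting fluorescence ratio at most library mean plus 5 SD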;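 also: more negative B-score means stronger inhibition of thallium flux through KCNK3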
Target sequence (O14649 whole entry, looked up): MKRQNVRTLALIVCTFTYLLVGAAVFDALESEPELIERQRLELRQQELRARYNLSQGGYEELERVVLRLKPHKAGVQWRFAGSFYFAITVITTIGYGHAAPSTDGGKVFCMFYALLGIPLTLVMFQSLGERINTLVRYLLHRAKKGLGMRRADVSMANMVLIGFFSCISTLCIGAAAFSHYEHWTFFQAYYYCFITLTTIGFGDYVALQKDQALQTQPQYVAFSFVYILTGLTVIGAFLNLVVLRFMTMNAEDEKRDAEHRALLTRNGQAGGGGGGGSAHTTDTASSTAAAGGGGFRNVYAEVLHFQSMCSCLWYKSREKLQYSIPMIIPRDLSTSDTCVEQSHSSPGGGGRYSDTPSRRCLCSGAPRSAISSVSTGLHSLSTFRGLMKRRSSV
KCNQ1 block = inhibitors of human KCNQ1 potassium channel | P51787 | actives 1.3% (n = 310,000) | CHO-K1 KCNQ1, FluxOR thallium flux fluorescence; active compounds read high | B-score at 10 µM;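 active = compounds whose thallium flux B-score, printed positive for inhibition, exceeds three library SD while starting fluorescence stays within three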;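 also: channel opened by potassium depolarization with thallium stimulus after 20 min compound exposure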
KCC2 mod = modulates chloride dependent transport by human KCC2. actives 2.2% (n = 190,000). Q9H2X9. KCC2 cells, thallium flux FluoZin-2 fluorescence. B-score of Tl+ flux slope (higher = more flux/activation; lower = inhibition) at 10 µM. AID 1456;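 active = thallium flux slope and its plate-corrected score both differing from the plate sample mean at a set confidence after two filtering rounds, in either direction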;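 also: slope of fluorescence scaled to starting intensity during 10 to 20 s after thallium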
KCC2 secondary = KCC2 (human) modulation, secondary assay; shares compounds with KCC2 mod; normalised thallium flux (F/F0 slope) at 10 µM; actives 15% (n = 3,700); HEK293-KCC2, thallium flux, FluoZin2 fluorescence; active compounds read high;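 active = thallium flux slope above the same plate's solvent-only control mean plus 3 SD; inconclusive = the two replicate wells disagree; inactive = no significant difference from solvent-only control wells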
KCC2 bumet counter = thallium flux persisting under bumetanide in KCC2 cells, counter-screen secondary assay. normalized thallium flux at 10 µM. shares compounds with KCC2 mod. actives 49% (n = 3,700). AID 1714. HEK293-KCC2 + bumetanide/ouabain, thallium flux FluoZin2; active compounds read high;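 active = thallium entry rate above the same plate's blocked-transporter control wells by more than 3 SD; inconclusive = the two repeat wells disagree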;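 also: raw slope of fluorescence over initial fluorescence between 10 and 20 s after thallium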
KCC2 sec2 = confirmation of human KCC2 transport modulators; shares compounds with KCC2 mod; HEK293-KCC2, thallium flux FluoZin2 fluorescence; actives lie on both sides; F/F0 rise rate, 10–20 s post-thallium; normalized thallium flux at 10 µM; actives 23% (n = 3,700);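 active = thallium flux slope more than 3 SD above or below the plate's solvent-only control mean, mostly below; inconclusive = the two repeat wells disagreed; inactive = no significant shift from solvent-only controls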;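 also: raw slope with 0.1% DMSO as baseline and bumetanide as block control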
HEK counter1 = counter-screen for KCC2 modulators: effect in parental HEK293 cells; AID 1716; thallium flux FluoZin2, ouabain; baseline-ratio fluorescence slope, 10–20 s after thallium; actives 46% (n = 3,700); thallium flux rate (normalised fluorescence) at 10 µM; shares compounds with KCC2 mod;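 active = thallium flux rate significantly above the same plate's solvent-only control wells, beyond their mean plus 3 SD; inconclusive = the two replicate wells gave conflicting results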
KCC2 ouabain = confirmation of human KCC2 modulators with ouabain; shares compounds with KCC2 mod; HEK293-KCC2, thallium flux FluoZin2 fluorescence; bidirectional: low = inhibitor, high = activator; raw Tl+ flux slope (below DMSO = inhibition, above = activation) at 10 µM; actives 48% (n = 3,700);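 active = thallium flux slope beyond 3 SD from same-plate DMSO control mean in most replicates, usually higher, sometimes lower; inconclusive = repeat tests gave conflicting results; inactive = no significant difference from controls in most replicates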;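 also: slope of initial-normalized fluorescence between seconds 10 and 20 after thallium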
HEK counter2 = counter-screen for KCC2 modulators: effect in parental HEK293 cells; shares compounds with KCC2 mod; thallium flux FluoZin-2 fluorescence slope; thallium flux slope at 10 µM; actives 33% (n = 3,700);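 active = thallium flux slope above the same plate's solvent-control mean plus 3 SD in both duplicate wells; inconclusive = duplicate wells that disagreed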;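 also: run without ouabain in cells lacking the KCC2 cotransporter; slope of fluorescence scaled to its starting value between 10 and 20 s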
Numbers without * were called inactive; i = inactive; ? = inconclusive; / = no result given.

SMILES | KCNK9 inh | KCNQ1 act | hERG protect | KCNK3 block | KCNQ1 block | KCC2 mod | KCC2 secondary | KCC2 bumet counter | KCC2 sec2 | HEK counter1 | KCC2 ouabain | HEK counter2
CCC1(c2ccc(Cl)cc2)NC(=S)N(c2ccc(C)c(C)c2)N1 (stereo not drawn) | i | 103* | 68* | i | i | 93* | 0.05* | 0.12* | 0.044* | 0.1* | 0.087* | 0.038*
Cc1onc(-c2ccccc2)c1C(=O)NNC(=S)NC(=O)c1ccc2c(c1)OCO2 | i | i | -11 | i | i | 16* | 0.014* | 0.034* | 0.036 | ? | 0.03* | ?
Nc1nnc(N2CCc3ccccc32)s1 | i | i | -4 | i | i | 0.0083 | / | / | / | / | / | /
CNS(=O)(=O)c1cnccc1N1CCN(c2cccc(Cl)c2)CC1 | i | i | -9 | i | i | -0.66 | / | / | / | / | / | /
CCCCCC(=O)Cc1cc(O)cc2c1C(=O)Oc1cc(O)c(C(=O)O)c(CCCCC)c1O2 | i | i | -12 | / | i | -1.6* | ? | 0.0046 | 0.026* | 0.008 | ? | 0.011
CCCCSC1(SCCCC)N=C(N)C2(C#N)C(c3ccccc3)NC(C)=CC12C#N (stereo not drawn) | i | i | -4 | i | i | -1.3 | / | / | / | / | / | /
CCCN1Cc2cccc(C(=O)Nc3ccc(C)cc3)c2C1=O | i | i | -11 | i | i | / | 0.0058 | 0.0043 | 0.028 | 0.0073 | 0.018 | 0.0099
COC(C[C@@H](O)C[C@H](O)[C@@H](C)OCc1ccccc1)OC | i | i | -5 | i | i | -0.53 | / | / | / | / | / | /
COC(=O)c1ccc(OC(=O)CS(=O)c2ccccc2[N+](=O)[O-])cc1 (stereo not drawn) | i | i | -15 | i | i | 0.025 | / | / | / | / | / | /
COc1ccc(NC(=O)NCCCN2CCCCC2C)cc1 (stereo not drawn) | i | i | -6 | i | i | / | 0.0049 | 0.005 | 0.029 | 0.007 | 0.019 | 0.011
S=C(NCCc1ccccc1)N/N=C/c1c(Cl)cccc1Cl | i | i | 11* | i | i | 7.9* | ? | 0.019* | ? | 0.015* | 0.032* | 0.017*
O=C(NCCCCc1ccccc1)C1CC(c2cccc(F)c2)=NO1 (stereo not drawn) | i | i | -7 | i | i | -2.7* | 0.0069 | 0.0037 | 0.025* | 0.0067 | 0.016 | 0.0094
Nc1ncnc(Nc2cccc(C(F)(F)F)c2)n1 | i | i | -11 | i | i | -0.48 | / | / | / | / | / | /
CCOC(=O)N1CCN(C(=O)c2cc(-c3ccc(OCC)cc3)nc3ccccc23)CC1 | i | i | -19 | i | i | -0.1 | / | / | / | / | / | /
CC(=O)Nc1ccc2nc(NC(=O)c3cccs3)sc2c1 | i | i | -10 | i | i | 4.1* | 0.0052 | ? | 0.03 | 0.0075 | 0.019 | 0.01
C(=N\N1CCN(c2ccccc2)CC1)/c1ccccc1 | i | i | 0 | i | i | -0.26 | / | / | / | / | / | /
COc1cccc(NC(=O)NC(C)C2CC3CCC2C3)c1 (stereo not drawn) | i | i | -7 | i | i | 0.0024 | / | / | / | / | / | /
S=C(NCc1ccccc1Cl)Nc1ccccc1Cl | i | i | -1 | i | i | 6.1* | 0.0089 | 0.012* | 0.029 | 0.0075 | ? | 0.0086
Oc1ccccc1-c1n[nH]c(=S)n1Cc1ccccc1 | i | i | -4 | i | i | / | / | / | / | / | / | /
COc1ccc(C)cc1NC(=O)CN(C)S(=O)(=O)c1cnc[nH]1 | i | i | 1 | i | i | / | 0.01 | 0.0072 | 0.035 | 0.0077 | 0.023 | ?
O=C(c1cc(-c2ccccc2)nc2ccccc12)N1CCOCC1 | i | i | -1 | i | i | / | / | / | / | / | / | /
CN(CC(=O)Nc1ccccc1C(F)(F)F)C(=O)COc1ccccc1Cc1ccccc1 | i | i | -1 | i | i | / | / | / | / | / | / | /
Cc1ccc(C)c(SCC(=O)Nc2nnc(-c3ccccc3)o2)c1 | i | i | 1 | i | i | 16* | 0.019* | 0.057* | 0.037 | 0.038* | 0.046* | 0.014*
COc1ccccc1-c1nc(C#N)c(N2CCN(Cc3ccccc3)CC2)o1 | i | i | -7 | i | i | / | / | / | / | / | / | /
C=CCc1cccc(C2Nc3ccccc3C(=O)N2O)c1O (stereo not drawn) | i | i | 1 | i | i | 13* | / | / | / | / | / | /
SMILES | KCNK9 inh | KCNQ1 act | hERG protect | KCNK3 block | KCNQ1 block | KCC2 mod | KCC2 secondary | KCC2 bumet counter | KCC2 sec2 | HEK counter1 | KCC2 ouabain | HEK counter2
CCN1C(=O)c2cccc3c(NC(=O)c4ccccc4)ccc1c23 | i | i | -2 | i | i | -2.1 | / | / | / | / | / | /
CC1(C(=O)Nc2nc3ccc(S(C)(=O)=O)cc3s2)CC1(Cl)Cl (stereo not drawn) | i | i | -6 | i | i | / | / | / | / | / | / | /
CCC1(c2ccccc2)NC(=S)N(c2ccc(C)c(C)c2)N1 (stereo not drawn) | i | 91* | 47* | i | i | 42* | 0.042* | 0.11* | 0.038 | 0.055* | 0.059* | 0.017*
CC(=O)OCCN1CCN(C(=O)CN2C(=O)NC(c3ccccc3)(c3ccccc3)C2=O)CC1 | i | i | -6 | i | i | / | / | / | / | / | / | /
Cc1snnc1C(=O)NC(=S)Nc1ccccc1 | i | 9* | 11* | i | i | 52* | 0.026* | 0.089* | ? | 0.047* | 0.064* | 0.014*
COc1ccc2[nH]c(C)c(C(=O)CN3CC(C)OC(C)C3)c2c1 (stereo not drawn) | i | i | -2 | i | i | / | / | / | / | / | / | /

Compound activity as filed in PubChem BioAssay.
